# Paper PMC5489371 (Leukemia & lymphoma, 2017)
# Assays:
# [1] = tested on: patients with relapsed hematologic malignancies; test: Response assessment, all 27 patients; assay type: in vivo, human; settings: 95% CI: 53.7 – 88.8
# Procedure, shortened: (§1)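 Open-label, single-centre, first-in-human 3+3 dose-escalation trial. Adults with relapsed or refractory CLL, Hodgkin or non-Hodgkin lymphoma (WHO 2008) or MM (IMWG criteria) had to have had at least one prior therapy; MM patients had prior immunomodulatory agent and proteasome inhibitor. Test compound was given orally Mon/Wed/Fri for three weeks of each 28-day cycle at 20, 40, 50 or 70 mg, until unacceptable toxicity or progression.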
# [2] = tested on: soluble CD44 (sCD44); test: ELISA for soluble CD44 in serum of MM patients; assay type: in vivo, human
# Procedure, shortened: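 Serum from relapsed multiple myeloma patients was collected at baseline before dosing and on cycle 1 day 15. Soluble human CD44 was measured by ELISA following the kit manufacturer's protocol. Patients took the oral HDAC inhibitor Monday, Wednesday and Friday for three weeks, then one week off, in 28-day cycles.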
# [3] = tested on: patients with relapsed hematologic malignancies; test: Phase 1 dose escalation trial of single-agent AR-42: safety and tolerability; assay type: in vivo, human
# [4] = tested on: MM cell lines (U266, H929, RPMI 8226, ARH-77, and IM-9); settings: MM cell lines and primary MM cells; cited from earlier work
# [5] = tested on: patients with relapsed MM; test: Response assessment, multiple myeloma patients; assay type: in vivo, human
# Procedure, shortened: as §1
# [6] = QTc measurement; assay type: in vivo, human
# [7] = Pharmacokinetic analysis of AR-42 in patient plasma; assay type: in vivo, human
# [8] = tested on: patients with relapsed lymphoma; test: Response assessment, lymphoma patients; assay type: in vivo, human
# Procedure, shortened: as §1
# [9] = tested on: patients treated with single agent panobinostat; settings: cited from earlier work
# [10] = between the 20 and 40 mg dose levels
# [11] = between the 40 and 50 mg dose levels
molecule,measurement,setting,value
AR-42,patients with stable disease for between 1 and 3 cycles,[1],20 of 27
same,"reduction of sCD44, mean difference","[2]; 10 MM patients, 95% CI: 3.19–32.72, paired t-test, p=0.0022",17.95
same,MM patients with decreased sCD44 levels,[2]; baseline vs cycle 1 day 15,nine
same,MM patients in whom CD44 decreased more than 20% by day 15,[2]; cycle 1 day 15,four
same,dose-limiting toxicities (DLTs),[3]; in vivo,no DLTs were evident
same,grade 3 or 4 fatigue,[3]; in vivo,no patient suffered grade 3 or 4 fatigue
same,patients requiring hospitalization,[3]; in vivo,seven
same,patients requiring temporary holds of study treatment,[3]; in vivo,seven
same,"patients with SAEs possibly, probably, or likely related to AR-42",[3]; in vivo,five
same,patients with neutropenia (grade 1 – 3),[3]; in vivo,11 patients
same,patients with neutropenia (grade 1 – 4),[3]; in vivo,12 patients
same,maximum tolerated dose (MTD),"[3]; oral, three times weekly (M-W-F) for three weeks of a 28-day cycle",40 mg
same,potency in comparison to vorinostat,[4],four- to seven-fold more potent
same,Cycles of Treatment,"[5]; MM patient ID 1, 20 mg (1a)",1 cycles
same,Cycles of Treatment,"[5]; MM patient ID 4, 40 mg (2a)",3 cycles
same,Cycles of Treatment,"[5]; MM patient ID 5, 40 mg (2a)",18 cycles
same,Cycles of Treatment,"[5]; MM patient ID 6, 40 mg (2a)",3 cycles
same,Cycles of Treatment,"[5]; MM patient ID 7, 40 mg (1b)",3 cycles
same,Cycles of Treatment,"[5]; MM patient ID 8, 40 mg (1b)",1 cycles
same,Cycles of Treatment,"[5]; MM patient ID 10, 50 mg (2b)",1 cycles
same,Cycles of Treatment,"[5]; MM patient ID 11, 50 mg (2b)",1 cycles
same,Cycles of Treatment,"[5]; MM patient ID 12, 50 mg (2b)",1 cycles
same,Cycles of Treatment,"[5]; MM patient ID 13, 50 mg (2b)",3 cycles
same,Cycles of Treatment,"[5]; MM patient ID 17, 70 mg (3b)",5 cycles
same,Cycles of Treatment,"[5]; MM patient ID 20, 40 mg (4b)",2 cycles
same,Cycles of Treatment,"[5]; MM patient ID 21, 40 mg (4b)",1 cycles
same,Cycles of Treatment,"[5]; MM patient ID 22, 40 mg (4b)",2 cycles
same,Cycles of Treatment,"[5]; MM patient ID 25, 40 mg (4b)",2 cycles
same,Cycles of Treatment,"[5]; MM patient ID 26, 40 mg (4b)",1 cycles
same,Cycles of Treatment,"[5]; MM patient ID 27, 40 mg (4b)",3 cycles
same,"duration of disease control, one patient with MM","[5]; human, in vivo",19 months
same,MM patients who progressed during the first cycle,[5]; of 17 MM patients,four
same,"QTc prolongation, highest grade","[6]; all 27 patients, not associated with cardiac events or dose reductions",≤ 1 grade
same,mean maximum QTc change,"[6]; all patients, range 10 – 60, standard deviation 14.5",27.4
same,"peak concentration (geometric mean, %CV)","[7]; 20 mg oral, day 19, plasma",0.335 (65.6) μM
same,"peak concentration (geometric mean, %CV)","[7]; 20 mg oral, day one, plasma",0.383 (56.2) μM
same,"peak concentration (geometric mean, %CV)","[7]; 40 mg oral, day 19, plasma",0.830 (27.9) μM
same,"peak concentration (geometric mean, %CV)","[7]; 40 mg oral, day one, plasma",0.794 (23.8) μM
same,"peak concentration (geometric mean, %CV)","[7]; 50 mg oral, day one, plasma",1.60 (37.5) μM
same,fold increase in mean day one AUC0-∞,[7]; [10],1.9 fold
same,fold increase in mean day one Cmax,[7]; [10],2.1 fold
same,fold increase in mean day one AUC0-∞,[7]; [11],1.7 fold
same,fold increase in mean day one Cmax,[7]; [11],2.0 fold
same,"duration of disease control, one patient with mantle cell lymphoma",[8]; ongoing,27 months
same,best response in patients with relapsed lymphoma,[8]; ten patients,stable disease
Cc1[nH]c2ccccc2c1CCNCc1ccc(/C=C/C(=O)NO)cc1 [panobinostat],patients with fatigue,[9],47.4%
